Measured values as given in ChEMBL document CHEMBL5137109, “Tunable Cysteine-Targeting Electrophilic Heteroaromatic Warheads Induce Ferroptosis” (J Med Chem, 2022).
Calls of active or inactive are those of the source. The rule behind the calls is not given here.

What was measured:
[1] = Selectivity ratio of IC50 for human HCT-116 cells to IC50 for human NCI-H522 cells by methylene blue staining based analysis; type: functional
NCI-H522 [2] = assay: Cytotoxicity against human NCI-H522 cells assessed as time required to cause 50% irreversible cell death treated with compound followed by washing for every 30 mins for 6 hrs by methylene blue staining based analysis; type: functional
How it was run: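 NCI-H522 cells, 5*10³/well (n=3), plated overnight, then treated with compound or DMSO. Wells washed immediately after treatment and then at 30-min intervals up to 6 h; last wells not washed. Methylene blue in 50% ethanol fix/stain 30 min RT, dye dissolved in 0.1N HCl, A668. Each point taken as % survival of matching DMSO-treated cells.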

NCI-H522 [3] = assay: Cytotoxicity against human NCI-H522 cells assessed as reduction in cell viability incubated for 3 days by methylene blue staining based analysis; type: functional; settings: NCI-H522, 72 h
NCI-H522 [4] = assay: Induction of lipid peroxidation in human NCI-H522 cells assessed as increase in C11-BODIPY oxidation at 5 uM incubated for 6 hrs by flow cytometry relative to control; type: functional
How it was run: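 NCI-H522 cells at ~70% density, plated overnight, treated with compound or DMSO together with C11-BODIPY 581/591 (1 μM) for 3 h or 6 h. Cells then PBS-washed, trypsinised, resuspended in PBS with 2% FBS and read by flow cytometry, preferably 20*10³ cells. Oxidation compared with DMSO treatment.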

HCT-116 = assay: Cytotoxicity against human HCT-116 cells assessed as reduction in cell viability incubated for 3 days by methylene blue staining based analysis; type: functional; settings: HCT-116, 72 h
[5] = biological target: T1, Thioredoxin reductase 1, cytoplasmic (Homo sapiens) (UniProt Q16881); assay: Binding affinity to TXRD1 in human NCI-H522 cells at 10 uM incubated for 1 hr by Biotin-TAMRA pull down based western blot analysis; type: cell-based
T1 sequence (whole entry): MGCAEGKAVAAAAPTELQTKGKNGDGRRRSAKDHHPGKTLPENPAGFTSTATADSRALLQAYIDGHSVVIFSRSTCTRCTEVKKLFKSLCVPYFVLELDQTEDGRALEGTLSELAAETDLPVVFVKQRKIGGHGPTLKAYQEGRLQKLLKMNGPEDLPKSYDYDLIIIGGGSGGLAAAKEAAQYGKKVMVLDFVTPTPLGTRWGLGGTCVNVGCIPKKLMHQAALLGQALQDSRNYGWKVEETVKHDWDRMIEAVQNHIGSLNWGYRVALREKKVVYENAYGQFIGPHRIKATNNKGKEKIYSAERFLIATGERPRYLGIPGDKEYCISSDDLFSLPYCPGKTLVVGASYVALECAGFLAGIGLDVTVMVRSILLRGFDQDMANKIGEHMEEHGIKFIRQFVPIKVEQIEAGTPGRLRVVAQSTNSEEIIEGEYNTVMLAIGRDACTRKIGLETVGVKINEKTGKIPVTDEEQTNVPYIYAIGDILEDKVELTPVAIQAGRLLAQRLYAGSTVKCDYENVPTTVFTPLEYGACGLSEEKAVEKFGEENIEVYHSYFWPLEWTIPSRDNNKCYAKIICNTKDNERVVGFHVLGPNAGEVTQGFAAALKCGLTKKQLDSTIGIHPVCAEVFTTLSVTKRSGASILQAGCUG
How it was run: (§1)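 Probe or control given to cells for 1 h at 37 °C, two 10 cm dishes per treatment. Lysates precleared with streptavidin, then clicked to biotin-TAMRA azide (20 min RT plus 10 min 37 °C). Proteins precipitated, captured overnight on streptavidin beads and washed with RIPA/PBS. Bead eluates separated on 12.5% SDS-PAGE and immunoblotted, with milk blocking, primary antibody overnight at 4 °C, HRP secondary and ECL.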

[6] = biological target: T1, Thioredoxin reductase 1, cytoplasmic (Homo sapiens); assay: Binding affinity to TXRD1 in human NCI-H522 cells at 10 uM incubated for 1 hr by Biotin-TAMRA pull down based mass spectrometry; type: cell-based
How it was run: (§2)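 Cells ~70% density, five 10 cm dishes per treatment, exposed to alkyne probe or control for 1 h at 37 °C, then lysed (NP-40/Tris). Lysate precleared on streptavidin beads 2 h at 4 °C, then CuAAC with biotin-TAMRA azide, THPTA, CuSO4 and ascorbate for 30 min at RT. Proteins MeOH/CHCl3 precipitated, enriched overnight on streptavidin, checked by in-gel fluorescence. Reduced/alkylated, trypsin-digested, nano LC-MS/MS. Filtered at 1% FDR, ≥2 unique peptides.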

[7] = biological target: T2, Glutathione S-transferase omega-1 (Homo sapiens) (UniProt P78417); assay: Binding affinity to GSTO1 in human NCI-H522 cells at 10 uM incubated for 1 hr by Biotin-TAMRA pull down based western blot analysis; type: cell-based; how it was run: as §1
T2 sequence (whole entry): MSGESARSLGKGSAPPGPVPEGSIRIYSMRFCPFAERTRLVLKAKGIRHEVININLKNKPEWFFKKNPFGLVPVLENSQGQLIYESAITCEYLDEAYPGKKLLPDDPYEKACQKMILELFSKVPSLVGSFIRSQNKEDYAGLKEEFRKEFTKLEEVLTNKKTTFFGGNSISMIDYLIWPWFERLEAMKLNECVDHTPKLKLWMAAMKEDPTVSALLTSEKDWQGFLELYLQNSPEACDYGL

[8] = biological target: T2, Glutathione S-transferase omega-1 (Homo sapiens); assay: Binding affinity to GSTO1 in human NCI-H522 cells at 10 uM incubated for 1 hr by Biotin-TAMRA pull down based mass spectrometry; type: cell-based; how it was run: as §2
[9] = biological target: T3, Phospholipid hydroperoxide glutathione peroxidase GPX4 (Homo sapiens) (UniProt P36969); assay: Binding affinity to GPX4 in human NCI-H522 cells at 10 uM incubated for 1 hr by Biotin-TAMRA pull down based western blot analysis; type: cell-based; how it was run: as §1
T3 sequence (whole entry): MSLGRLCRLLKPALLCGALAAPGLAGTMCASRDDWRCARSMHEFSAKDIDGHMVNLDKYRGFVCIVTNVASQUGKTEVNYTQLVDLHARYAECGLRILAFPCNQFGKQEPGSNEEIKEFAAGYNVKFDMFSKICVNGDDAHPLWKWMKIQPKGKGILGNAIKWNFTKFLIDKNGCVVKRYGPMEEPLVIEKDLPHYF

[10] = biological target: T3, Phospholipid hydroperoxide glutathione peroxidase GPX4 (Homo sapiens); assay: Binding affinity to GPX4 in human NCI-H522 cells at 10 uM incubated for 1 hr by Biotin-TAMRA pull down based mass spectrometry; type: cell-based; how it was run: as §2
NCI-H522 [11] = assay: Induction of lipid peroxidation in human NCI-H522 cells assessed as increase in C11-BODIPY oxidation at 10 uM incubated for 6 hrs by flow cytometry; type: functional, cell-based
How it was run: (§3)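 NCI-H522 cells (~70% density) plated in dishes overnight, then treated with compound or DMSO plus C11-BODIPY 581/591 (1 μM) added at treatment. After 3 h or 6 h, cells washed, trypsinized, resuspended in PBS with 2% FBS and analysed by flow cytometry (preferably 20×10³ cells). Oxidation compared with DMSO treatment.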

HT-1080 = assay: Cytotoxicity against human HT-1080 cells assessed as reduction in cell viability incubated for 3 days by methylene blue staining based analysis; type: functional; settings: HT-1080, 72 h
NCI-H522 [12] = assay: Cytotoxicity against human NCI-H522 cells assessed as reduction in cell viability incubated for 3 days in presence of ferroptosis inhibitor, liproxstatin-1 by methylene blue staining based analysis; type: functional; settings: NCI-H522, 72 h
How it was run: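 NCI-H522 cells seeded at 25×10³/well (n=3), adhered overnight, then exposed to compound with or without liproxstatin-1 (0.25 μM). After 3 days, methylene blue staining with HCl elution and A668. Results given as % relative to DMSO control, mean ± SD, n=3, one-way ANOVA. Fold change is IC50 (with liproxstatin-1)/IC50 (alone).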

[13] = Cytotoxicity against mouse MEF cells assessed as reduction in cell viability incubated for 3 days by methylene blue staining based analysis; type: toxicity
HeLa = assay: Cytotoxicity against human HeLa cells assessed as reduction in cell viability incubated for 3 days by methylene blue staining based analysis; type: functional; settings: 72 h
MDA-MB-468 = assay: Cytotoxicity against human MDA-MB-468 cells assessed as reduction in cell viability incubated for 3 days by methylene blue staining based analysis; type: functional; settings: MDA-MB-468, 72 h
U2OS = assay: Cytotoxicity against human U2OS cells assessed as reduction in cell viability incubated for 3 days by methylene blue staining based analysis; type: functional; settings: 72 h
[14] = Ratio of IC50 for cytotoxicity against human NCI-H522 cells in presence of ferroptosis inhibitor, liproxstatin-1 to IC50 for cytotoxicity against human NCI-H522 cells; type: functional
How it was run: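 NCI-H522 cells, 25*10³/well (n=3), plated overnight, treated with compound with or without Liproxstatin-1 (0.25 μM). After 3 days, methylene blue in 50% ethanol fix/stain 30 min RT, dye dissolved in 0.1N HCl, A668. Fold change = IC₅₀ with Liproxstatin-1 / IC₅₀ without.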

[15] = Cytotoxicity against human WI-38 cells assessed as reduction in cell viability incubated for 3 days by methylene blue staining based analysis; type: toxicity
NCI-H522 [16] = assay: Induction of lipid peroxidation in human NCI-H522 cells assessed as increase in C11-BODIPY oxidation at 0.5 uM incubated for 3 hrs by flow cytometry; type: functional, cell-based; how it was run: as §3
[17] = biological target: T3, Phospholipid hydroperoxide glutathione peroxidase GPX4 (Homo sapiens); assay: Binding affinity to GPX4 in human NCI-H522 cells assessed as increase in aggregation temperature at 0.5 uM incubated for 1 hr by CETSA analysis; type: cell-based
How it was run: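 Cells ~80% confluent treated 1 h (vehicle DMSO 0.1% v/v), trypsinized, washed, resuspended in PBS and aliquots heated at temperatures between 43–67 °C for 3 min. Cells then pelleted and lysed in NP-40/Tris buffer. Soluble fraction analysed by SDS-PAGE and western blot, and aggregation temperature compared with DMSO. Mean ± SD, n = 3, t-test.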

MDA-MB-231 = assay: Cytotoxicity against human MDA-MB-231 cells assessed as reduction in cell viability incubated for 3 days by methylene blue staining based analysis; type: functional; settings: MDA-MB-231, 72 h

What does the source list for `C#Cc1nc2ccccc2s1`?
Ratio IC50 [1]: 22.8; IT50 (NCI-H522 [2]): 1.7 h; IC50 (NCI-H522 [3]): 0.86 µM; fold change (FC) (NCI-H522 [4]): >5; IC50 (HCT-116): 19.6 µM

With `C#CCNC(=O)c1csc(C#Cc2ccccc2)n1` as the molecule, how does the Activity [5] read?
Its Activity is “Active”.

And the IC50 (NCI-H522 [3])?
The IC50 was > 40 µM.

What about the IC50 (HCT-116) of the same molecule?
The IC50 was > 40 µM.

For `C#CCNC(=O)c1csc(C#C)n1`, which Activity [6] is on record?
The Activity was “Active”.

What about the Activity [7] of the same molecule?
Its Activity is “Active”.

And the IC50 (NCI-H522 [3])?
The IC50 was 2.1 µM.

And the IC50 (HCT-116)?
Its IC50 is 19.2 µM.

What about the Activity [8] of the same molecule?
Its Activity is “Active”.

And the Activity [9]?
Its Activity is “Active”.

What about the Activity [10] of the same molecule?
The Activity was “Active”.

What about the Activity (NCI-H522 [11]) of the same molecule?
Its Activity is “Active”.

Which IC50 (HT-1080) does the source give for `C#Cc1nc(C(=O)N2CCN(C(c3ccc(Cl)cc3)c3ccc(Cl)cc3)CC2)cs1` here?
The IC50 was 0.019 µM.

And the IC50 (NCI-H522 [12])?
Its IC50 is 7.89 µM.

What about the IC50 at 3 days [13] of the same molecule?
The IC50 at 3 days was 0.01 µM.

And the IC50 (HeLa)?
The IC50 was 0.242 µM.

And the IC50 (NCI-H522 [3])?
The IC50 was 0.017 µM.

What about the IC50 (MDA-MB-468) of the same molecule?
Its IC50 is 0.084 µM.

What about the IC50 (HCT-116) of the same molecule?
The IC50 was > 1 µM.

What about the IC50 (U2OS) of the same molecule?
Its IC50 is 0.367 µM.

What about the “Ratio IC50” value [14] of the same molecule?
Its value is 464.353.

What about the IC50 at 3 days [15] of the same molecule?
The IC50 at 3 days was 0.022 µM.

What about the Activity (NCI-H522 [16]) of the same molecule?
The Activity was “Active”.

And the deltaT [17]?
Its deltaT is 7 °C.

And the IC50 (MDA-MB-231)?
The IC50 was 0.021 µM.
